Source: ChEMBL document CHEMBL3243962, “Antileukemic activity of derivatives of 1,2-dimethyl-3,4-bis(hydroxymethyl)-5-phenylpyrrole bis(N-methylcarbamate)” (J Med Chem, 1979)

How the values were obtained:
Mus musculus [1] = test: Toxicity in mouse P388 cells allografted CD2F1 mouse assessed as mouse survival at 80 mg/kg, ip of total 9 doses starting 24 hrs post tumor inoculation measured on day 5 of inoculation relative to control; type: organism-based; set-up: dose 80 mg/kg, route intraperitoneal; details: in vivo
Method in brief: (§1)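 Male CD2F1 mice bearing ip P388 leukemia (6×10^6 cells) were dosed ip with nine daily doses in distilled water–Tween 80 suspension, starting 24 h after inoculation. Survivors per group of 6 were counted on day 5, i.e. 4 days after the first dose. Body-weight change of treated minus control mice was also recorded.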

P388 [2] = test: Antitumor activity against mouse P388 cells allografted in CD2F1 mouse assessed as increase in mouse survival at 20 mg/kg, ip of total 9 doses starting 24 hrs post tumor inoculation measured on day 5 of inoculation relative to control; type: functional; details: route intraperitoneal
Method in brief: (§2)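 Male CD2F1 mice inoculated ip with 6×10^6 P388 leukemia cells. Dosing was ip as a suspension in distilled water–Tween 80, nine daily doses starting 24 h after inoculation. Activity was read as median survival time of treated vs control mice (% T/C); % T/C ≥ 120 was considered significant. Groups were 6 mice.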

Mus musculus [3] = test: Toxicity in mouse P388 cells allografted CD2F1 mouse assessed as body weight loss at 40 mg/kg, ip of total 9 doses starting 24 hrs post tumor inoculation measured on day 5 of inoculation relative to control; type: organism-based; set-up: dose 40 mg/kg, route intraperitoneal; details: in vivo
Method in brief: (§3)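 Male CD2F1 mice inoculated ip with 6×10^6 P388 leukemia cells. Compounds given ip as distilled water–Tween 80 suspension, nine daily doses starting 24 h after inoculation; six mice per dose group. Treated-minus-control body-weight change (T − C) and toxicity-day survivors recorded on day 5 (4 days after first dose).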

P388 [4] = test: Antitumor activity against mouse P388 cells allografted in CD2F1 mouse assessed as increase in mouse survival at 80 mg/kg, ip of total 9 doses starting 24 hrs post tumor inoculation measured on day 5 of inoculation relative to control; type: functional; details: route intraperitoneal; method in brief: as §2
Mus musculus [5] = test: Toxicity in mouse P388 cells allografted CD2F1 mouse assessed as body weight loss at 80 mg/kg, ip of total 9 doses starting 24 hrs post tumor inoculation measured on day 5 of inoculation relative to control; type: organism-based; set-up: dose 80 mg/kg, route intraperitoneal; details: in vivo; method in brief: as §3
P388 [6] = test: Antitumor activity against mouse P388 cells allografted in CD2F1 mouse assessed as increase in mouse survival at 5 mg/kg, ip of total 9 doses starting 24 hrs post tumor inoculation measured on day 5 of inoculation relative to control; type: functional; details: route intraperitoneal; method in brief: as §2
Mus musculus [7] = test: Toxicity in mouse P388 cells allografted CD2F1 mouse assessed as mouse survival at 5 mg/kg, ip of total 9 doses starting 24 hrs post tumor inoculation measured on day 5 of inoculation relative to control; type: organism-based; set-up: dose 5 mg/kg, route intraperitoneal; details: in vivo; method in brief: as §1
Mus musculus [8] = test: Toxicity in mouse P388 cells allografted CD2F1 mouse assessed as body weight loss at 5 mg/kg, ip of total 9 doses starting 24 hrs post tumor inoculation measured on day 5 of inoculation relative to control; type: organism-based; set-up: dose 5 mg/kg, route intraperitoneal; details: in vivo; method in brief: as §3
P388 [9] = test: Antitumor activity against mouse P388 cells allografted in CD2F1 mouse assessed as increase in mouse survival at 10 mg/kg, ip of total 9 doses starting 24 hrs post tumor inoculation measured on day 5 of inoculation relative to control; type: functional; details: route intraperitoneal; method in brief: as §2
Mus musculus [10] = test: Toxicity in mouse P388 cells allografted CD2F1 mouse assessed as mouse survival at 40 mg/kg, ip of total 9 doses starting 24 hrs post tumor inoculation measured on day 5 of inoculation relative to control; type: organism-based; set-up: dose 40 mg/kg, route intraperitoneal; details: in vivo; method in brief: as §1
Mus musculus [11] = test: Toxicity in mouse P388 cells allografted CD2F1 mouse assessed as body weight loss at 20 mg/kg, ip of total 9 doses starting 24 hrs post tumor inoculation measured on day 5 of inoculation relative to control; type: organism-based; set-up: dose 20 mg/kg, route intraperitoneal; details: in vivo; method in brief: as §3
Mus musculus [12] = test: Toxicity in mouse P388 cells allografted CD2F1 mouse assessed as mouse survival at 20 mg/kg, ip of total 9 doses starting 24 hrs post tumor inoculation measured on day 5 of inoculation relative to control; type: organism-based; set-up: dose 20 mg/kg, route intraperitoneal; details: in vivo; method in brief: as §1
Mus musculus [13] = test: Toxicity in mouse P388 cells allografted CD2F1 mouse assessed as body weight loss at 10 mg/kg, ip of total 9 doses starting 24 hrs post tumor inoculation measured on day 5 of inoculation relative to control; type: organism-based; set-up: dose 10 mg/kg, route intraperitoneal; details: in vivo; method in brief: as §3
Mus musculus [14] = test: Toxicity in mouse P388 cells allografted CD2F1 mouse assessed as mouse survival at 10 mg/kg, ip of total 9 doses starting 24 hrs post tumor inoculation measured on day 5 of inoculation relative to control; type: organism-based; set-up: dose 10 mg/kg, route intraperitoneal; details: in vivo; method in brief: as §1
P388 [15] = test: Antitumor activity against mouse P388 cells allografted in CD2F1 mouse assessed as increase in mouse survival at 40 mg/kg, ip of total 9 doses starting 24 hrs post tumor inoculation measured on day 5 of inoculation relative to control; type: functional; details: route intraperitoneal; method in brief: as §2
Mus musculus [16] = test: Toxicity in mouse P388 cells allografted CD2F1 mouse assessed as mouse survival at 12.5 mg/kg, ip of total 9 doses starting 24 hrs post tumor inoculation measured on day 5 of inoculation relative to control; type: organism-based; set-up: dose 12.5 mg/kg, route intraperitoneal; details: in vivo; method in brief: as §1
P388 [17] = test: Antitumor activity against mouse P388 cells allografted in CD2F1 mouse assessed as increase in mouse survival at 100 mg/kg, ip of total 9 doses starting 24 hrs post tumor inoculation measured on day 5 of inoculation relative to control; type: functional; details: route intraperitoneal; method in brief: as §2
Mus musculus [18] = test: Toxicity in mouse P388 cells allografted CD2F1 mouse assessed as mouse survival at 100 mg/kg, ip of total 9 doses starting 24 hrs post tumor inoculation measured on day 5 of inoculation relative to control; type: organism-based; set-up: dose 100 mg/kg, route intraperitoneal; details: in vivo; method in brief: as §1
Mus musculus [19] = test: Toxicity in mouse P388 cells allografted CD2F1 mouse assessed as mouse survival at 50 mg/kg, ip of total 9 doses starting 24 hrs post tumor inoculation measured on day 5 of inoculation relative to control; type: organism-based; set-up: dose 50 mg/kg, route intraperitoneal; details: in vivo; method in brief: as §1
P388 [20] = test: Antitumor activity against mouse P388 cells allografted in CD2F1 mouse assessed as increase in mouse survival at 12.5 mg/kg, ip of total 9 doses starting 24 hrs post tumor inoculation measured on day 5 of inoculation relative to control; type: functional; details: route intraperitoneal; method in brief: as §2
Mus musculus [21] = test: Toxicity in mouse P388 cells allografted CD2F1 mouse assessed as mouse survival at 25 mg/kg, ip of total 9 doses starting 24 hrs post tumor inoculation measured on day 5 of inoculation relative to control; type: organism-based; set-up: dose 25 mg/kg, route intraperitoneal; details: in vivo; method in brief: as §1
Mus musculus [22] = test: Toxicity in mouse P388 cells allografted CD2F1 mouse assessed as body weight loss at 50 mg/kg, ip of total 9 doses starting 24 hrs post tumor inoculation measured on day 5 of inoculation relative to control; type: organism-based; set-up: dose 50 mg/kg, route intraperitoneal; details: in vivo; method in brief: as §3
P388 [23] = test: Antitumor activity against mouse P388 cells allografted in CD2F1 mouse assessed as increase in mouse survival at 50 mg/kg, ip of total 9 doses starting 24 hrs post tumor inoculation measured on day 5 of inoculation relative to control; type: functional; details: route intraperitoneal; method in brief: as §2
Mus musculus [24] = test: Toxicity in mouse P388 cells allografted CD2F1 mouse assessed as body weight loss at 12.5 mg/kg, ip of total 9 doses starting 24 hrs post tumor inoculation measured on day 5 of inoculation relative to control; type: organism-based; set-up: dose 12.5 mg/kg, route intraperitoneal; details: in vivo; method in brief: as §3
Mus musculus [25] = test: Toxicity in mouse P388 cells allografted CD2F1 mouse assessed as body weight loss at 100 mg/kg, ip of total 9 doses starting 24 hrs post tumor inoculation measured on day 5 of inoculation relative to control; type: organism-based; set-up: dose 100 mg/kg, route intraperitoneal; details: in vivo; method in brief: as §3
Mus musculus [26] = test: Toxicity in mouse P388 cells allografted CD2F1 mouse assessed as mouse survival at 200 mg/kg, ip of total 9 doses starting 24 hrs post tumor inoculation measured on day 5 of inoculation relative to control; type: organism-based; set-up: dose 200 mg/kg, route intraperitoneal; details: in vivo; method in brief: as §1
P388 [27] = test: Antitumor activity against mouse P388 cells allografted in CD2F1 mouse assessed as increase in mouse survival at 25 mg/kg, ip of total 9 doses starting 24 hrs post tumor inoculation measured on day 5 of inoculation relative to control; type: functional; details: route intraperitoneal; method in brief: as §2
Mus musculus [28] = test: Toxicity in mouse P388 cells allografted CD2F1 mouse assessed as body weight loss at 200 mg/kg, ip of total 9 doses starting 24 hrs post tumor inoculation measured on day 5 of inoculation relative to control; type: organism-based; set-up: dose 200 mg/kg, route intraperitoneal; details: in vivo; method in brief: as §3
P388 [29] = test: Antitumor activity against mouse P388 cells allografted in CD2F1 mouse assessed as increase in mouse survival at 200 mg/kg, ip of total 9 doses starting 24 hrs post tumor inoculation measured on day 5 of inoculation relative to control; type: functional; details: route intraperitoneal; method in brief: as §2
Mus musculus [30] = test: Toxicity in mouse P388 cells allografted CD2F1 mouse assessed as body weight loss at 25 mg/kg, ip of total 9 doses starting 24 hrs post tumor inoculation measured on day 5 of inoculation relative to control; type: organism-based; set-up: dose 25 mg/kg, route intraperitoneal; details: in vivo; method in brief: as §3

Structure (SMILES): CNC(=O)OCc1c(COC(=O)NC)c(-c2ccc(S(=O)(=O)c3ccccc3)cc2)n(C)c1C
- Activity (Mus musculus [1]): Non-toxic
- T/C (P388 [2]): 146%
- Activity (Mus musculus [3]): 3.1 g
- T/C (P388 [4]): 153%
- Activity (Mus musculus [5]): 3.6 g
- T/C (P388 [6]): 137%
- Activity (Mus musculus [7]): Non-toxic
- Activity (Mus musculus [8]): 1.3 g
- T/C (P388 [9]): 136%
- Activity (Mus musculus [10]): Non-toxic
- Activity (Mus musculus [11]): 1.9 g
- Activity (Mus musculus [12]): Non-toxic
- Activity (Mus musculus [13]): 0.9 g
- Activity (Mus musculus [14]): Non-toxic
- T/C (P388 [15]): 153%

Structure (SMILES): CNC(=O)OCc1c(COC(=O)NC)c(-c2ccc(Sc3ccccc3)cc2)n(C)c1C
- Activity (Mus musculus [16]): Non-toxic
- T/C (P388 [17]): 171%
- Activity (Mus musculus [18]): Non-toxic
- Activity (Mus musculus [19]): Non-toxic
- T/C (P388 [20]): 142%
- Activity (Mus musculus [21]): Non-toxic
- Activity (Mus musculus [22]): 2.1 g
- T/C (P388 [23]): 162%
- Activity (Mus musculus [24]): 0.9 g
- Activity (Mus musculus [25]): 3.3 g
- Activity (Mus musculus [26]): Non-toxic
- T/C (P388 [27]): 146%
- Activity (Mus musculus [28]): 3 g
- T/C (P388 [29]): 108%
- Activity (Mus musculus [30]): 2.1 g
